# According to ChEMBL document CHEMBL1255292, “New active drugs against liver stages of Plasmodium predicted by molecular topology” (Antimicrob Agents Chemother, 2008):
# Tests used:
# [1] = Cytotoxicity against Hepatocyte cells assessed as cell viability by MTT assay; assay type: cell-based; conditions: hepatocytes; read-out: TC50 (the source's name)
# How it was run: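 MTT assay in mouse hepatocyte cultures prepared as for infection. Drugs at eight concentrations from 6.4 x 10–3 to 100 µM, triplicate wells. MTT 0.5 mg/ml (final) added for 4 h at 37°C, cells taken up in ethanol/DMSO 50/50, absorbance 550 nm with 620 nm reference. Viability expressed as percent of drug-free controls; TC50 by linear regression.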
# [2] = Selectivity index, ratio of TC50 for hepatocytes to IC50 for Plasmodium yoelii; design: species or system Hepatocyte
# How it was run: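 SI calculated as hepatocyte TC50 (MTT, mouse hepatocytes) divided by liver-stage IC50 against P. yoelii yoelii, both measured in this work.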
# Plasmodium yoelii yoelii = assay: Antimicrobial activity against Plasmodium yoelii 265 liver infected in mammalian hepatocytes after 48 hrs; assay type: functional, organism-based; conditions: Plasmodium yoelii, 265, Hepatocyte
# Plasmodium falciparum = assay: Antimicrobial activity against Plasmodium falciparum NF54 schizonts in mammalian hepatocytes after 96 hrs; assay type: functional, organism-based; conditions: NF54, Hepatocyte
# How it was run: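 Primary hepatocytes isolated by collagenase perfusion, 10^5 cells per chamber-slide well, held 24 h at 37°C, 4% CO2, then infected with 9 x 10^4 NF54 sporozoites dissected from salivary glands of infected Anopheles stephensi. Drugs added at infection to duplicate cultures, seven concentrations from 1 x 10^-6 to 30 µM, renewed daily. Methanol-fixed; HSPi72 serum with FITC anti-mouse IgG; schizonts counted; IC50 by linear regression.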
Compound,CC50 [1] [µM],Selectivity Index [2],IC50 (Plasmodium yoelii yoelii) [nM],IC50 (Plasmodium falciparum) [pM]
COCC(=O)O[C@]1(CCN(C)CCCc2nc3ccccc3[nH]2)CCc2cc(F)ccc2[C@@H]1C(C)C [MIBEFRADIL],67.9,77000,0.873,
CC[C@]1(O)C[C@@H]2CN(CCc3c([nH]c4ccccc34)[C@@](C(=O)OC)(c3cc4c(cc3OC)N(C)[C@H]3[C@@](O)(C(=O)OC)[C@H](OC(C)=O)[C@]5(CC)C=CCN6CC[C@]43[C@@H]65)C2)C1 [VINBLASTINE],54.5,6.85,7950,
Clc1ccc(COC(Cn2ccnc2)c2ccc(Cl)cc2Cl)c(Cl)c1 (stereo unspecified) [MICONAZOLE],70.4,34700,2.03,
COc1cc(NC(C)CCCN)c2ncccc2c1 (stereo unspecified) [PRIMAQUINE],12.5,,,
CO[C@@H]1C[C@@H](C[C@H]2CC[C@H](C)[C@H]([C@@H](C)C(=O)O)O2)O[C@]2(O[C@](C)([C@H]3CC[C@@](C)([C@@H]4O[C@@H]([C@H]5O[C@@](O)(CO)[C@H](C)C[C@@H]5C)C[C@@H]4C)O3)C[C@H]2C)[C@@H]1C [NIGERICIN],13.2,>13200000,< 0.001,< 1
CC(C)(C)NC(=O)[C@@H]1CN(Cc2cccnc2)CCN1C[C@@H](O)C[C@@H](Cc1ccccc1)C(=O)N[C@H]1c2ccccc2C[C@H]1O,8.77,,5000,
CC[C@@]1([C@@H]2O[C@@H]([C@H]3O[C@@](O)(CO)[C@H](C)C[C@@H]3C)C[C@@H]2C)CC[C@H]([C@]2(C)CC[C@]3(C[C@H](O)[C@@H](C)[C@@H]([C@@H](C)[C@@H](OC)[C@H](C)C(=O)O)O3)O2)O1 [MONENSIN],> 32,>32000000,< 0.001,< 1
O=C1C(O)=C([C@H]2CC[C@H](c3ccc(Cl)cc3)CC2)C(=O)c2ccccc21 [ATOVAQUONE],16.5,289,57,
CC(N)C12CC3CC(CC(C3)C1)C2 (stereo unspecified) [RIMANTADINE],> 100,>3.33,35.6,
CCOC(=O)NC(=S)Nc1ccccc1NC(=S)NC(=O)OCC [THIOPHANATE],> 100,>3.33,30000,
C=CC(C)(C)c1cc(/C=C/C(=O)c2ccc(O)cc2)c(OC)cc1O [LICOAGROCHACONE A],63.4,68300,0.927,
COC(=O)Nc1nc2cc(Sc3ccccc3)ccc2[nH]1 [FENBENDAZOLE],> 100,>3.33,30000,
CCN(CC)CCCC(C)Nc1c2ccc(Cl)cc2nc2ccc(OC)cc12 (stereo unspecified) [QUINACRINE],> 11.6,>0.38,30000,
CC(C)c1nc(CN(C)C(=O)N[C@H](C(=O)N[C@@H](Cc2ccccc2)C[C@H](O)[C@H](Cc2ccccc2)NC(=O)OCc2cncs2)C(C)C)cs1 [RITONAVIR],,,34.2,
CC(C)Nc1cccnc1N1CCN(C(=O)c2cc3cc(NS(C)(=O)=O)ccc3[nH]2)CC1 [DELAVIRDINE],> 100,>118000,0.846,
CC(CCc1ccc(O)cc1)NCCc1ccc(O)c(O)c1 (stereo unspecified) [DOBUTAMINE],> 100,>27000,3.7,
CC[C@H](C)[C@H](NC(=O)[C@H]([C@@H](C)CC)N(C)C(C)=O)C(=O)N[C@H](C(=O)N[C@@H](CC(C)C)C(=O)[C@@]1(C)CO1)[C@@H](C)O [EPOXOMYCIN],47.3,11.97,3950,
CC(Cc1ccc(O)c(O)c1)C(C)Cc1ccc(O)c(O)c1 (stereo unspecified) [NORDIHYDROGUAIARETIC ACID],> 100,>3.33,30000,
